Where “and” joins values, the source holds several entries; their conditions need not be identical. Equal values may be shown once.

For one assay, the system named is MCF-7. As to the kind of experiment: MTT anti-proliferative assay on MCF-7. It is filed as cell-based. The settings on record: Homo sapiens, MCF7, read-out: MCF-7 (IC50). A digest of the protocol: (§1)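 Human MCF-7 and HepG2 cancer cell lines exposed to test compounds. Anti-proliferative IC50 given in μM. Each reported value is the mean of IC50 values from three separate experiments.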
On the technique in general: Formazan colour is commonly taken as a measure of viable cells.

In a further assay the test system is HepG2. The assay is described as follows: MTT anti-proliferative assay on HepG2. It is filed as cell-based. The settings on record: Homo sapiens, HepG2, read-out: HepG2 (IC50). A digest of the protocol: as §1
A further assay deals with CDK8 (Homo sapiens, UniProt P49336). The assay is described as follows: Kinase profiling test, CDK8. Type of assay: biochemical. The note with it: CDK8 IC50 (mean ± SD).
CDK8, sequence (P49336 whole entry): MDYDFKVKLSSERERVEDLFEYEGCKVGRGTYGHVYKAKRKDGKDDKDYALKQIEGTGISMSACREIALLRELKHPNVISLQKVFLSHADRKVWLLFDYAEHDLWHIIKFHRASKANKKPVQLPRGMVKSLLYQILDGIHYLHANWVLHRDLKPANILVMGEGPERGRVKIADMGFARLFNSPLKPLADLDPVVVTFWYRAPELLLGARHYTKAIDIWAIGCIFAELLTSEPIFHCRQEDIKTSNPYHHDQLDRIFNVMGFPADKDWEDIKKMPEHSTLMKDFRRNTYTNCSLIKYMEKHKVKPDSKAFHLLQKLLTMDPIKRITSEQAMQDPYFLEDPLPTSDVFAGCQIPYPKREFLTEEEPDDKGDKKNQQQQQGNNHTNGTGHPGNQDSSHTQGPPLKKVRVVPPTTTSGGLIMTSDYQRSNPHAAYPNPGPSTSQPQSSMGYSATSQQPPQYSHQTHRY
CDK8, sequence (P24863 whole entry partner): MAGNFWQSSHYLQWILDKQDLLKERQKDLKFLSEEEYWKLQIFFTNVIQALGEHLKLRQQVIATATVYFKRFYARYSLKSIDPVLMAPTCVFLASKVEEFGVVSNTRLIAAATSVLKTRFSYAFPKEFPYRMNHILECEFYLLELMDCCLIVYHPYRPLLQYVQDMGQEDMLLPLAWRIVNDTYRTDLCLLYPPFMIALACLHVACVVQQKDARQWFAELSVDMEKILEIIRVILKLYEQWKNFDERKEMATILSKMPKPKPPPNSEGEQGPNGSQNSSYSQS
Another assay deals with caspase-8. As to the kind of experiment: RT-PCR caspase-8 expression in MCF-7 cells. It is filed as cell-based. The settings on record: MCF-7, 0.06 µM; control 1.
The target in a further assay is VEGFR-2 (Homo sapiens, UniProt P35968). The assay is described as follows: biochemical.
VEGFR-2, sequence (P35968 20-1356): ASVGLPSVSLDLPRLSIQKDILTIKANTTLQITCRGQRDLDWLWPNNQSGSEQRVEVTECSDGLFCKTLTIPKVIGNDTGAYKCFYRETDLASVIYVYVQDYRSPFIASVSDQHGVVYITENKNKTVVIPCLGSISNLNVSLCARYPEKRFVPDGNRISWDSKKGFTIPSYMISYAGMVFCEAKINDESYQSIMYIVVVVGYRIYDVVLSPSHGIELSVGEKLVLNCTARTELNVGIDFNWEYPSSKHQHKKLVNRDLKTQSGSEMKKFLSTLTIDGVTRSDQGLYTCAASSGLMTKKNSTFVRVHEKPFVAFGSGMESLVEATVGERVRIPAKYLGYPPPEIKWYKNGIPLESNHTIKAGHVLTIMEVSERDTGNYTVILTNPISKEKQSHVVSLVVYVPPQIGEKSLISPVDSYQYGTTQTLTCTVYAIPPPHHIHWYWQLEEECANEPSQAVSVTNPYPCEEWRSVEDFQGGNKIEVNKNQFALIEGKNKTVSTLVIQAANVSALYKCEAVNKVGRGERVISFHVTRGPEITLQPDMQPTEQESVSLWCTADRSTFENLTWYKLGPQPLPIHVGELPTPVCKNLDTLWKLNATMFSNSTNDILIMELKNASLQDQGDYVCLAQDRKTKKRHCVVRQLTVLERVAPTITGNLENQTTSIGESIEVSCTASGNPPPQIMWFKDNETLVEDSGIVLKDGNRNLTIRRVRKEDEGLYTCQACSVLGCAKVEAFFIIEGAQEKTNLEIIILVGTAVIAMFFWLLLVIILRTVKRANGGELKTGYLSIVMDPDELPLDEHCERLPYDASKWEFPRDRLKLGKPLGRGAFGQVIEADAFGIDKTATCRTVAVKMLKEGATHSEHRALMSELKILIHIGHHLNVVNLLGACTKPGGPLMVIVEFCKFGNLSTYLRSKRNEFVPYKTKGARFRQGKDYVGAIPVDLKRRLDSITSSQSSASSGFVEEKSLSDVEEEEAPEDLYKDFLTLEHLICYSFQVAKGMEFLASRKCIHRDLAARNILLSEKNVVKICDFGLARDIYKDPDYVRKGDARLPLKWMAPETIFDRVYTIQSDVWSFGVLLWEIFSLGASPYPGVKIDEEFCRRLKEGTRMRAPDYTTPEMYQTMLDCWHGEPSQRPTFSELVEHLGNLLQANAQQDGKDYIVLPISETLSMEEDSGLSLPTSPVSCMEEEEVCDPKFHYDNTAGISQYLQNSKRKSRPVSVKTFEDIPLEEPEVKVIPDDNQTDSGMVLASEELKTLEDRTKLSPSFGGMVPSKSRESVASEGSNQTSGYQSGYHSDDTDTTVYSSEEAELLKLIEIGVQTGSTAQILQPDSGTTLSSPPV
In the next assay the target is BRAF (Homo sapiens, UniProt P15056). The assay is described as follows: Kinase profiling test, BRAF. Type of assay: biochemical.
BRAF, sequence (P15056 whole entry): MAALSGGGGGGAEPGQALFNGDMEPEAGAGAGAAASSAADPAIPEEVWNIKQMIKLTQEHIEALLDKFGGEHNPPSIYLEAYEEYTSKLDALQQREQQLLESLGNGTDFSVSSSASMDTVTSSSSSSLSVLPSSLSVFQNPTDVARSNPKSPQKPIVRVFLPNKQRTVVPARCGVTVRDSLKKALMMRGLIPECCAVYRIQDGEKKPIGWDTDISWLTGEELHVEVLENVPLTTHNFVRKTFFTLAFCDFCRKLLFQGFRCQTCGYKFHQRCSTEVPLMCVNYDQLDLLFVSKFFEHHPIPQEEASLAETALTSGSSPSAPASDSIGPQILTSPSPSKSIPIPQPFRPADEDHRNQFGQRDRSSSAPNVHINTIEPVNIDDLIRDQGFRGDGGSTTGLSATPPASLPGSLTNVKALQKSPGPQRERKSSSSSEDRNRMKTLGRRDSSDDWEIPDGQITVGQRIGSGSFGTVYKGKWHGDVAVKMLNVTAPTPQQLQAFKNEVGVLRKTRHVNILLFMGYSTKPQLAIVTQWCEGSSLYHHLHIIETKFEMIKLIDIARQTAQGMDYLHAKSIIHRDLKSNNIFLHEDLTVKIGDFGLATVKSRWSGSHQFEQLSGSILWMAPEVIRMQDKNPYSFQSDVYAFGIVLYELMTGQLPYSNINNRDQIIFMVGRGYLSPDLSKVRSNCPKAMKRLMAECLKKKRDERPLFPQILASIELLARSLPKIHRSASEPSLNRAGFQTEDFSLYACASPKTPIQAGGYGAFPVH
Assay [1] has as its system MCF-7 cells. As to the kind of experiment: Apoptosis assay. Type of assay: cell-based. The note with it: MCF-7, 0.06 µM, 72 h.
Another assay relates to caspase-9. The assay is described as follows: RT-PCR caspase-9 expression in MCF-7 cells. Type of assay: cell-based. The note with it: MCF-7, 0.06 µM; control 1.
The subject of assay [2] is MCF-7 cells. The assay is described as follows: Cell cycle analysis by flow cytometry. It is filed as cell-based. The note with it: MCF-7, 0.06 µM, 72 h. A general note: A flow cytometer gives signals particle by particle.
The subject of a further assay is WI-38. As to the kind of experiment: Safety assay: cytotoxicity against normal human lung cells. It is filed as cell-based. In a few lines: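 Normal human lung WI-38 cells exposed to test compound for in vitro cytotoxicity. IC50 in μM is the mean of IC50 values from three separate experiments. Selectivity index = IC50 in WI-38 / IC50 in MCF-7 or HepG2 cancer cells.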

Another assay deals with PIK3α (Homo sapiens, UniProt P42336). As to the kind of experiment: Kinase profiling test, PIK3α. It is filed as biochemical.
For the next assay, the target named is EGFR (Homo sapiens, UniProt P00533). As to the kind of experiment: Kinase profiling test, EGFR. Type of assay: biochemical.
EGFR, sequence (P00533 25-1210): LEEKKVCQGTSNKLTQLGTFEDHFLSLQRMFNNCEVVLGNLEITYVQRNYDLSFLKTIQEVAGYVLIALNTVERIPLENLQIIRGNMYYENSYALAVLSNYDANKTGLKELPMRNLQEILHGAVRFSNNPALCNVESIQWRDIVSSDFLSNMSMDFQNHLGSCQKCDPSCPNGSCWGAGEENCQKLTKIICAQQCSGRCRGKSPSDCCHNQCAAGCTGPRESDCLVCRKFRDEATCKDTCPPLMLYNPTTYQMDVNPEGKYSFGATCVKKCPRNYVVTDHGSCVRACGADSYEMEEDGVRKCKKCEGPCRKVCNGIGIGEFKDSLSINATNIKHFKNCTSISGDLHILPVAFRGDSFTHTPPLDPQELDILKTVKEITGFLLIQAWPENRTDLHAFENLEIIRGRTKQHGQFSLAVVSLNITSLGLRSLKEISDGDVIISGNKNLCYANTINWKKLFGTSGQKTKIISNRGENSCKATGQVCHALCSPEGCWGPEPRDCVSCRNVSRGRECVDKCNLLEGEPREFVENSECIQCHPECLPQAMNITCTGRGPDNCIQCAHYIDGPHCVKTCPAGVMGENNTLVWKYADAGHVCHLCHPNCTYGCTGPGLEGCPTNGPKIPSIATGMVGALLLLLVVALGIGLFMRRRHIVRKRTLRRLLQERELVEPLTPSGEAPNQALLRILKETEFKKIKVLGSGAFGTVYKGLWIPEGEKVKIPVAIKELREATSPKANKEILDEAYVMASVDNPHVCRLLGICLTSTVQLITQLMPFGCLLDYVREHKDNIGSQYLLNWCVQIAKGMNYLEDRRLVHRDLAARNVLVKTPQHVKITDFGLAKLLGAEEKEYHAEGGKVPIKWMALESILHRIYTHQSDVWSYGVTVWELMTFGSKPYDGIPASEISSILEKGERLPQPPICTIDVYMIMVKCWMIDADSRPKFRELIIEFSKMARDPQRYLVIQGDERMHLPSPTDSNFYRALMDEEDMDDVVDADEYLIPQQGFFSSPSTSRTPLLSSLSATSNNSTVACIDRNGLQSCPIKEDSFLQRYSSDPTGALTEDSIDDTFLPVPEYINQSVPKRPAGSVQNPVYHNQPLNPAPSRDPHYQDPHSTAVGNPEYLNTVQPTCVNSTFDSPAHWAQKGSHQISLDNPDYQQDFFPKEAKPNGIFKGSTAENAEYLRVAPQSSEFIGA

Consider `CCOC(=O)c1nn(-c2cccc(Cl)c2)/c(=N/N=C(\C)c2ccc(NC(=O)c3ccc(Cl)cc3)cc2)s1` [Compound 21b, Ethyl (Z)-5-(((E)-1-(4-(4-Chlorobenzamido)phenyl)ethylidene)hydrazono)-4-(3-chlorophenyl)-4,5-dihydro-1,3,4-thiadiazole-2-carboxylate], for which the figures for the IC50 in the assay with MCF-7 and in the assay on HepG2 were 140 ± 10 nM and 130 ± 10 nM, respectively.
For the compound `CC(=O)c1nn(-c2ccc(C)cc2)/c(=N/N=C(\C)c2ccc(NC(=O)c3ccccc3)cc2)s1` [Compound 20b, N-(4-((E)-1-(((Z)-5-Acetyl-3-(p-tolyl)-1,3,4-thiadiazol-2(3H)-ylidene)hydrazono)ethyl)phenyl) benzamide], the IC50 (usually the point on the concentration scale where inhibition reaches its midpoint) was 266 ± 58 nM at CDK8; 50 ± 10 nM in the assay with MCF-7; 51.1 nM and 51 nM against VEGFR-2 (VEGFR-2 IC50, mean of three experiments); 24 nM on VEGFR-2 (VEGFR-2 inhibition); 5840 ± 250 nM at BRAF; 140 ± 10 nM in the assay on HepG2. The IC50 with WI-38 (Homo sapiens, WI-38, read-out: WI-38 IC50) amounted to 190 ± 10 nM; against PIK3α, 2140 ± 95 nM; against EGFR, 1430 ± 85 nM. Further, the “Caspase-8 RT-PCR (fold change)” value in the assay on caspase-8 is 3.42 fold change and 3.4176 fold change. The same compound yielded a Late apoptosis with MCF-7 cells [1] (control 0.24) of 15.99%. The same compound registered an Early apoptosis in the assay on MCF-7 cells [1] (control 0.61) of 18.48%. For the same compound, the Necrosis in the assay on MCF-7 cells [1] (control 1.43) is 4.14%. The compound further displayed a Total apoptosis in the assay with MCF-7 cells [1] (untreated 0.85) of 34.47%. The “Caspase-9 RT-PCR (fold change)” value in the assay on caspase-9 is 5.44 fold change and 5.4353 fold change. Moreover, the “Cell cycle distribution % G2/M” value in the assay with MCF-7 cells [2] (control 13.72) is 11.99%. In addition, in the assay on MCF-7 cells [2] (control 23.91), the “Cell cycle distribution % S” value was determined as 18.76%. Also, the “Cell cycle distribution % G0-G1” value in the assay with MCF-7 cells [2] (control 62.37) was 69.25%. Further, in the assay on WI-38 (SI = IC50 in normal cells (WI-38)/IC50 in HepG2), the “Selectivity index HepG2” value turned out to be 1.4. Besides, in the assay on WI-38 (SI = IC50 in normal cells (WI-38)/IC50 in MCF-7), the “Selectivity index MCF-7” value was 3.8.
Take `CC(=O)Nc1ccc(/C(C)=N/N=c2\sc(C(C)=O)nn2-c2ccc(C)cc2)cc1` [Compound 16, N-(4-((E)-1-(((Z)-5-Acetyl-3-(p-tolyl)-1,3,4-thiadiazol-2(3H)-ylidene)hydrazono)ethyl)phenyl) acetamide]: the IC50 with MCF-7 worked out at 1250 ± 20 nM; with HepG2, 9920 ± 220 nM.
As to `CCOC(=O)c1nn(-c2cccc(Cl)c2)/c(=N/N=C(\C)c2ccc(NC(=O)c3ccccc3)cc2)s1` [Compound 21a, Ethyl (Z)-5-(((E)-1-(4-benzamidophenyl)ethylidene)hydrazono)-4-(3-chlorophenyl)-4,5-dihydro-1,3,4-thiadiazole-2-carboxylate], the half-inhibitory concentration (IC50) stood at 190 ± 10 nM with MCF-7 and 150 ± 10 nM in the assay on HepG2.
In the case of `CC(=O)c1nn(-c2ccccc2Cl)/c(=N/N=C(\C)c2ccc(NC(=O)c3ccccc3)cc2)s1` [Compound 20a, N-(4-((E)-1-(((Z)-5-Acetyl-3-(2-chlorophenyl)-1,3,4-thiadiazol-2(3H)-ylidene)hydrazono)ethyl)phenyl)benzamide], the IC50 in the assay on MCF-7 turned out to be 60 ± 10 nM; in the assay with HepG2 it was 130 ± 10 nM.
Turning to `CNC(=O)c1cc(Oc2ccc(NC(=O)Nc3ccc(Cl)c(C(F)(F)F)c3)cc2)ccn1` [Sorafenib, reference compound], the IC50 was determined as 140 ± 30 nM in the assay on MCF-7 and 130 ± 30 nM in the assay on HepG2.

The record behind these values is paper PMC11539005 (RSC Advances, 2024).
